From PubChem
Rev-erbA mod – modulators of Rev-erb alpha DNA binding, primary screen, biochemical, FITC-DNA, fluorescence polarization, uHTS; Nuclear receptor subfamily 1 group D member 1 (Homo sapiens), P20393; Rev-erbα–FITC-DNA binding, 90 min; activity, % at 10 µM; 370,000 compounds, 0.79% hits; AID 1259318, 2017;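 active means activity above about 14%, limit read from the data; passing the limit was not always enough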;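 further: 0% = DMSO wells with 35 nM protein and 100% = DMSO wells with 750 nM protein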
Target sequence (P20393 whole entry, looked up): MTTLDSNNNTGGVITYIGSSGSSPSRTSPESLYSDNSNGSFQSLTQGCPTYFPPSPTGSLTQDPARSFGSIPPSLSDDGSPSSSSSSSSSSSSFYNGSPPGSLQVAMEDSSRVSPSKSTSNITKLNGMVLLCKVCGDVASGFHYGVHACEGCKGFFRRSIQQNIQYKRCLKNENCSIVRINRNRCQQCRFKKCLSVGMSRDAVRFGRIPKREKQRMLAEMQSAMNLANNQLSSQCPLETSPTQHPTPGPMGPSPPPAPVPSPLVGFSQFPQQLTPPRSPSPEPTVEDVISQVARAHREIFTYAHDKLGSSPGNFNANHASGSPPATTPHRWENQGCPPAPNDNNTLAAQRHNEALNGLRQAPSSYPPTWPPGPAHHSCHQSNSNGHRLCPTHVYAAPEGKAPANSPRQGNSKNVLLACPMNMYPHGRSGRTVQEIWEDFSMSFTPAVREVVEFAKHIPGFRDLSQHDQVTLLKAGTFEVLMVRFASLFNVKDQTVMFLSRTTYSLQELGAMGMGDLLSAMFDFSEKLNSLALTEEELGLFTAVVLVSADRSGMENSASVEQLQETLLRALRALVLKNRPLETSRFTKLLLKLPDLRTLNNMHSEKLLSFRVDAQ
SKN-1 block – suppressors of acrylamide-induced Pgst-4::GFP reporter in worms, primary screen, SKN-1 inhibitor project, whole organism, uHTS, GFP/RFP fluorescence ratio, strain VP596; inhibition, % at 21.8 µM; 360,000 compounds, 0.49% hits; AID 624304, 2012; C. elegans VP596 Pgst-4::GFP/RFP ratio, 24 h;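 active means interference check ratio from 0.5 to 1.5 plus GFP to RFP signal ratio inhibition reaching or exceeding a fixed threshold, cut at about 30% in these data, passing the limit was not always enough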
MT1-MMP act inh – blockers of MT1-MMP proenzyme processing, primary screen, HT1080 RFP-PRO-GFP cells, GFP/RFP fluorescence; Matrix metalloproteinase-14 (Homo sapiens), P50281; GFP/RFP ratio fluorescence, overnight; percent of plate control window, DMSO zero; GFP/RFP ratio change, % at 20 µM; 360,000 compounds, 0.061% hits;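 active means GFP/RFP ratio change of at least 30% with cell ATP level not reduced by more than half and red fluorescence within 50% of control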
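system = RFP-PRO-GFP reporter HT1080 cells | dosing = 20 µM single dose, 1% DMSO | timing = overnight cell settling, then overnight compound exposure, 37 °C, 5% CO2 | read-out basis = GFP/RFP fluorescence ratio | controls = DMSO and RFP-L50D-GFP cell wells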
NR2E3 ag-1 – inhibitors of NR2E3-RetCOR corepressor binding, primary screen, NR2E3 agonist project, biochemical, TR-FRET, GST-NR2E3, biotin-RetCOR | Photoreceptor-specific nuclear receptor (Homo sapiens), Q9Y5X4 | 1536-well | inhibition of corepressor binding, % at 4.78 µM | 320,000 compounds, 0.12% hits;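 active means percent inhibition above the cutoff of mean plus 3 SD of all tested compounds, set per screening campaign, cut at about 20% in these data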;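 further: 0% = DMSO wells and 100% = biotin wells as full block of FRET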
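system = GST-tagged NR2E3 plus biotinylated RetCOR corepressor | input = 1.35 nM GST-NR2E3 | also added = 7 nM biotin-RetCOR | schedule = 5 h incubation at 4 °C | measured by = TR-FRET with europium anti-GST and streptavidin-D2, 340 nm excitation | read-out = percent loss of FRET ratio relative to control wells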
NR2E3 ag-2 – NR2E3 agonists in two-hybrid cells, primary screen, cell-based, luminescence, CHO-S, Gal4-NCOR/VP16-NR2E3. inhibition of corepressor binding, % at 3.98 µM. Photoreceptor-specific nuclear receptor (Homo sapiens), Q9Y5X4. luciferase. 360,000 compounds, 0.35% hits. AID 602229, 2012;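 active means inhibition above the mean of all tested compounds plus 3 SD, cut at about 70% in these data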;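 further: 0% = DMSO with NR2E3 transfected cells and 100% = cells lacking NR2E3 construct; higher means lower luciferase signal from less NR2E3 corepressor binding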
PG9 Ab binder – binders of HIV-1 gp120 antibody PG9, primary screen, biochemical, TR-FRET; HIV-1 gp120 / PG9 antibody interaction; TR-FRET gp120-PG9 antibody binding; inhibition, % at 6.7 µM; 360,000 compounds, 0.43% hits; AID 624416, 2012; in the data active means inhibition above about 8.5%
NR1D1 mod conf – modulators of Rev-erb alpha DNA binding, confirmation, biochemical, FITC-DNA, fluorescence polarization, single point | shares compounds with Rev-erbA mod | 90 min | activation, % at 25 µM | 3,000 compounds, 61% hits | AID 1259319, 2017;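 active means activation at or above a set limit, or at least 3 SD above the negative control mean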;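 further: 0% = 35 nM protein with DMSO and 100% = 750 nM protein high control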
RORg DNA counter – modulation of RORgamma DNA binding, dose response, counter-screen for Rev-erb alpha modulator project, biochemical, fluorescence polarization, FITC-DNA. shares compounds with Rev-erbA mod. purified RORgamma protein-FITC-DNA binding. IC50, µM. 910 compounds, 8% hits;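 active means Compounds whose fitted half-maximal concentration for disrupting protein-DNA binding is below 10 micromolar; the record names Rev-erb in its text, so the target is in doubt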
* hit, by the source's call; i = inactive; nt = not tested or not shown. An excerpt weighted towards active compounds, which were near 1.9% of everything screened.

SMILES | Rev-erbA mod | SKN-1 block | MT1-MMP act inh | NR2E3 ag-1 | NR2E3 ag-2 | PG9 Ab binder | NR1D1 mod conf | others
NCCCC[C@H](N)C(=O)O | -1 | nt | nt | nt | nt | nt | nt
CCc1c(Cc2ccccc2)ncn1CCc1ccccc1OC | 1 | nt | nt | nt | nt | 1 | nt
CC(C)CNS(=O)(=O)CC1NCc2ccccc21 (stereo unspecified) | -1 | nt | nt | nt | nt | nt | nt
COc1ccc(C(=O)Nc2ccc3c(c2)C(=O)N(C)[C@H]2CC[C@H](CC(=O)NCC4CC4)O[C@@H]2CO3)cc1 | 30* | nt | nt | nt | nt | nt | 18*
O=C(CCCN1C(=O)/C(=C/c2ccccc2Cl)SC1=S)NNC(=O)c1ccccc1 | -1 | 8 | 0 | 0 | 24 | 0 | nt
Cc1ccc2cc(-c3noc(C4CCCCC4)n3)c(=O)[nH]c2c1 | 41* | 8 | -1 | 3 | 12 | 0 | 34* | RORg DNA counter=>40
CCC(C(=O)NC(C)(C)C)n1c(C(c2ccccc2)c2ccccc2)nc2ccccc21 (stereo unspecified) | 0 | 6 | -10 | nt | nt | 0 | nt
Cc1cc(NC(=O)CSc2nc3c(C)ccc(C)c3cc2C#N)no1 | 75* | 15 | -44 | 0 | 1 | -14 | 36* | RORg DNA counter=>40
CCOc1ccc(C(=O)Nc2cc(C)c3c(=O)oc4ccccc4c3n2)cc1 | 55* | 12 | 0 | -1 | -6 | 0 | 18*
CN(C)c1cc(-c2ccc(Cl)c(Cl)c2)oc(=O)c1Cl | 36* | 3 | -1 | 3 | -6 | 0 | -4
O=[N+]([O-])c1cccc(-c2cc(C(F)(F)F)n3nc(-c4ccccc4)cc3n2)c1 | 10 | -6 | 2 | 4 | -9 | -2 | nt
COc1ccc(-c2cc(C(F)(F)F)c(C#N)c(SCC(=O)Nc3nc(C)co3)n2)cc1 | 47* | 5 | -189 | 4 | 3 | nt | 43* | RORg DNA counter=>40
COc1cccc(CNS(=O)(=O)c2ccc3c(c2)CCN3C(=O)C2CC2)c1 | -6 | 10 | 3 | -1 | -3 | 2 | nt
COc1ccc2c(c1)c(/C=C/c1cc[n+](C)cc1)cn2C | 100* | 22 | -84 | -12 | -8 | -22 | 79* | RORg DNA counter=>40
CSc1nc(C)c2c(n1)N(c1ccc(C(F)(F)F)cc1)CC2 | 23* | -13 | -2 | 2 | -24 | -1 | 1
O=C(COc1nc2ccccc2nc1N1CCOCC1)N1CCc2ccccc21 | 97* | -9 | -4 | nt | 4 | -2 | 62* | RORg DNA counter=4.3*
COc1cc(/C=C2\SC(=O)N(CCNC(=O)c3sc4cc(F)ccc4c3Cl)C2=O)cc(OC)c1OC | 72* | 4 | 5 | 2 | -25 | 1 | 32* | RORg DNA counter=i
COc1ccccc1CCn1cnc(-c2ccc(Cl)cc2)c1CC(C)C | 0 | nt | nt | nt | nt | -1 | nt
COc1cccc(NC(=O)Cn2nnc(C(=O)NCCc3ccccc3)c2N)c1 | 20* | 0 | -1 | -1 | 16 | -3 | 5
c1ccc2c(c1)OCc1nccn1-2 | -6 | nt | nt | nt | nt | -1 | nt
COC(=O)Cn1c(=NC(=O)CSCC(=O)Nc2cc(C)on2)sc2cc(C(=O)OC)ccc21 | 5 | 3 | -3 | 0 | -6 | -2 | nt
CC(=O)CC[C@@H]1CC[C@]2(CCCN(C(=O)C(C)(C)C)C2)O1 | 5 | nt | nt | nt | nt | nt | nt
CCOc1ccccc1NC(=O)c1cnc2n(c1=O)CCS2 | 46* | -4 | -5 | 0 | -8 | 0 | 38* | RORg DNA counter=>40
CCc1nc2c(OCc3ccc(F)c(F)c3)cccn2c1N(C)C(=O)C1CC1 | 5 | 8 | 0 | nt | -16 | -1 | nt
COc1cccc(N2CCN(c3ccc4nnc(CCC(=O)Nc5cccc(C(C)=O)c5)n4n3)CC2)c1 | 27* | 11 | 2 | 0 | -22 | -2 | 8
SMILES | Rev-erbA mod | SKN-1 block | MT1-MMP act inh | NR2E3 ag-1 | NR2E3 ag-2 | PG9 Ab binder | NR1D1 mod conf | others
Nc1c(CC(=O)O)cccc1C(=O)c1ccccc1 | -4 | nt | nt | nt | nt | nt | nt
COC(=O)c1ccc2c(c1)C(C)(C)C(/C=C/c1ccccc1O)=[N+]2C | -6 | 87 | 93 | 7 | 39 | -3 | nt
CCCCCC(=O)NC1CCCCN(C)C1=O (stereo unspecified) | -1 | nt | nt | nt | nt | 1 | nt
Cc1ccc(C(=O)Nc2ccc(C(F)(F)F)n(C)c2=O)cc1 | 28* | 0 | 1 | 3 | -66 | 3 | 3
COC(=O)[C@]12C[C@H](CC(=O)N3CCOCC3)C(=O)N(CCC3=CCCCC3)C1=C[C@H](C(C)(C)C)O[C@@H]2C | -4 | nt | nt | nt | nt | 0 | nt
COC(=O)[C@@]12CCCCC3=C1N(CCC3)C(=O)[C@H]2CC(=O)NCC1CCCCC1 | 1 | nt | nt | nt | nt | nt | nt
COC(=O)Cn1c(=NC(=O)c2ccc(S(=O)(=O)N3CCc4ccccc4C3)cc2)sc2cc(OC)ccc21 | 39* | 3 | 0 | 3 | -9 | 7 | 2
CCCC(=O)OC[C@H]1CN(C2CCCC2)S(=O)(=O)c2c(Oc3ccc(C(C)(C)C)cc3)cccc2O1 | 6 | nt | nt | nt | nt | -2 | nt
COc1ccc(C(=O)Nc2nc(-c3ccccc3)c(C(C)=O)s2)c(OC)c1 | 25* | -5 | 2 | -2 | -36 | 2 | 15
CCCc1cc(=O)[nH]c(SC/C=C/c2ccccc2)n1 | 0 | 10 | -3 | 1 | 16 | -2 | nt
Cc1cc(C)c2cc(C#N)c(SCC(=O)Nc3cc(C)on3)nc2c1 | 105* | 5 | -49 | -4 | 12 | 2 | 49* | RORg DNA counter=>40
